What was measured:
[1] = molecular target: Sodium-dependent dopamine transporter (Rattus norvegicus, UniProt P23977); assay: Ability to inhibit high affinity uptake of [3H]DA at Dopamine transporter (DAT) using rat brain striatum; format: tissue-based
Outline: (§1)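 Rat synaptosomal (P2) uptake: striatum for DAT, midbrain for SERT, parietal/occipital cortex for NET, in modified KRH pH 7.4 with nialamide. Drug preincubated 30 min at 4 °C, then 15 min at 37 °C. [3H]amine final ~5 nM (DA, 5-HT) or 9 nM (NE), 5 min uptake, stopped with cold Na-free buffer and filtered. Background from 0 °C tubes. IC50 converted to Ki by Cheng–Prusoff. Mean ± SE, ≥3 experiments.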

[2] = molecular target: Norepinephrine transporter (Rattus norvegicus, UniProt Q9WTR4); assay: Ability to inhibit high affinity uptake of [3H]NE at Norepinephrine transporter (NET) using rat brain parietal/occipital cortex; format: tissue-based; outline: as §1
[3] = molecular target: T1, Sodium-dependent serotonin transporter (Rattus norvegicus, UniProt P31652); assay: (§2) Ability to inhibit high affinity uptake of [3H]-5-HT at Serotonin transporter (SERT) using rat midbrain; format: tissue-based; outline: as §1
Target sequence in this assay (P31652 whole entry): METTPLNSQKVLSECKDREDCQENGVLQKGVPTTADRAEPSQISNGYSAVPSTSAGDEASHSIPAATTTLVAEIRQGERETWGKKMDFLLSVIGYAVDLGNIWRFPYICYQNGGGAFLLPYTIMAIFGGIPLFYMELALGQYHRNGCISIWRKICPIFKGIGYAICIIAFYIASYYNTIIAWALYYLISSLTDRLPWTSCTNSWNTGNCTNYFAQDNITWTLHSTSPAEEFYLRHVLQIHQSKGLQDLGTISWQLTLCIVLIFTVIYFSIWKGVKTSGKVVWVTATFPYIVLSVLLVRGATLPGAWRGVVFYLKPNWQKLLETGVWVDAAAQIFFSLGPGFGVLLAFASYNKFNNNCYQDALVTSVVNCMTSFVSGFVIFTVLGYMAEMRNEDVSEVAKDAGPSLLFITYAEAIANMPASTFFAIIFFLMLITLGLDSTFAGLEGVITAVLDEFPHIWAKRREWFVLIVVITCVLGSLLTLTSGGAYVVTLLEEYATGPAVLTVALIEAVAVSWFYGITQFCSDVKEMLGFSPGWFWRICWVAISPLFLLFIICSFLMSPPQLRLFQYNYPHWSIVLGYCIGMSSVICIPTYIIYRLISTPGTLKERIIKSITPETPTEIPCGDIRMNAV

[4] = molecular target: Monoamine transporters; serotonin & dopamine (Rattus norvegicus) (UniProt P31652+P23977); assay: Ratio of affinity for serotonin transporter to that of dopamine transporter; format: protein assay
Outline: (§3)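 Ratios of Ki values from rat synaptosomal [3H]amine uptake inhibition at SERT (midbrain), DAT (striatum) and NET (parietal/occipital cortex). Ki came from IC50 via Cheng–Prusoff.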

[5] = molecular target: Monoamine transporters; Norepinephrine & serotonin (Rattus norvegicus) (UniProt P31652+Q9WTR4); assay: Ratio of affinity for Norepinephrine transporter to that of Serotonin transporter; format: protein assay; outline: as §3
[6] = molecular target: T1, Sodium-dependent serotonin transporter; assay: as §2; format: tissue-based; remark: listed apart in the source
Outline: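 Rat midbrain P2 synaptosomes in ice-cold modified KRH buffer (pH 7.4, with 0.01 mM nialamide). Drug preincubated 30 min at 4 °C, then 15 min at 37 °C. Uptake started with ~5 nM [3H]5-HT (final) and run 5 min. Stopped with cold sodium-free glucosamine buffer and GF/C filtration. IC50 by LIGAND, converted to Ki by Cheng–Prusoff. Mean ± SE of ≥3 experiments.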
Target sequence in this assay (P31652 whole entry, looked up): as the sequence (P31652 whole entry) above

Chain of Norepinephrine transporter (Q9WTR4 whole entry): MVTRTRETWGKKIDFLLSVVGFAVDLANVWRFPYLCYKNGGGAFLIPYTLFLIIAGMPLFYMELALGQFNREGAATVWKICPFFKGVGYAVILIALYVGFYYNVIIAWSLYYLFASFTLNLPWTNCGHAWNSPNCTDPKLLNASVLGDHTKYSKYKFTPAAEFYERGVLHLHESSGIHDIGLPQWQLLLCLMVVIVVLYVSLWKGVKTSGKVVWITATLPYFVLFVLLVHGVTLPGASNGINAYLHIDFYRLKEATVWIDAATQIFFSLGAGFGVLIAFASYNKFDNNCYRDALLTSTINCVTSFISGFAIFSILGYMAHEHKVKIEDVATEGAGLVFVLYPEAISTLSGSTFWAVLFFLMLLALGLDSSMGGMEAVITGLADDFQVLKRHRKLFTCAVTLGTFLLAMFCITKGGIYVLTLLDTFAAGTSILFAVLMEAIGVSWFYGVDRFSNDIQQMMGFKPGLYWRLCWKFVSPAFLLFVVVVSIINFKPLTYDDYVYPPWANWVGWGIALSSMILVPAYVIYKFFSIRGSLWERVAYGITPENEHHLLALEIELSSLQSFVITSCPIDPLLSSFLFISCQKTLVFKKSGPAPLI
Chain of Sodium-dependent dopamine transporter (P23977 whole entry): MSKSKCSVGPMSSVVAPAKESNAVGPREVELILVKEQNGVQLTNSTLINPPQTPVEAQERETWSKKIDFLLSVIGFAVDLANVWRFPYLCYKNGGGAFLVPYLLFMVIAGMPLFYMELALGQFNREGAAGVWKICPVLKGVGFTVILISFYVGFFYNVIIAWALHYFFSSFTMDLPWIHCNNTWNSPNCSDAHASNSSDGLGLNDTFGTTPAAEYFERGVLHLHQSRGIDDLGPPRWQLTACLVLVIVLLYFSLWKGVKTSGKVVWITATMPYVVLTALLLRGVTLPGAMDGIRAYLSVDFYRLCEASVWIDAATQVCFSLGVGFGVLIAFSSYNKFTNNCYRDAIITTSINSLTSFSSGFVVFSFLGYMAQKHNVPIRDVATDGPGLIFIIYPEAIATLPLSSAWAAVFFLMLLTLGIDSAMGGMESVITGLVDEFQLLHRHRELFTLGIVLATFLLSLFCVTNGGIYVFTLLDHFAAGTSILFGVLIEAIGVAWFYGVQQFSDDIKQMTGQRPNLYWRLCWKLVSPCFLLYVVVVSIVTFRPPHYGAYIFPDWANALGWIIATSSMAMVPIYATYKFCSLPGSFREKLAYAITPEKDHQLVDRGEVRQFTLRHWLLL
Chain of Monoamine transporters; serotonin & dopamine (Rattus norvegicus) (P23977 whole entry, looked up): as the sequence (P23977 whole entry) above
Chain of Monoamine transporters; serotonin & dopamine (Rattus norvegicus) (P31652 whole entry, looked up): as the sequence (P31652 whole entry) above

Row | SMILES | Ki [1] [nM] | Ki [2] [nM] | Ki [3] [nM] | Ratio [4] | Ratio [5] | Ki [6] [nM]
1 | CN1CC[C@H](c2ccc(Cl)cc2)[C@@H](CCC(=O)Nc2ccccc2)C1 | 201 | 56 | 354 | 1.8 | 0.16 | –
2 | CN1CC[C@H](c2ccc(Cl)cc2)[C@@H](CC(=O)OCCCc2ccccc2)C1 | 36 | 48 | 82 | 2.3 | 0.59 | –
3 | CN1CC[C@H](c2ccc(Cl)cc2)C(C(=O)N(C)C)C1 (some centres not stated) | 2140 | 569 | 18900 | 8.8 | 0.03 | –
4 | CN1CC[C@H](c2ccc(Cl)cc2)[C@@H](C(=O)O)C1 | – | – | 131000 | 0.76 | 2.2 | 282000
5 | CN1CC[C@H](c2ccc(Cl)cc2)[C@@H](COC(=O)Nc2ccccc2)C1 | 91 | 33 | 1290 | 14 | 0.026 | –
6 | COC(=O)CC[C@H]1CN(C)CC[C@@H]1c1ccc(Cl)cc1 | 68 | 31 | 255 | 3.8 | 0.12 | –
7 | CCNC(=O)OC[C@H]1CN(C)CC[C@@H]1c1ccc(Cl)cc1 | 181 | 100 | 854 | 4.7 | 0.12 | –
8 | CN1CC[C@H](c2ccc(Cl)cc2)[C@@H](CCC(=O)O)C1 | 1300 | 425 | 4540 | 3.5 | 0.094 | –
9 | C=CCOC[C@H]1CN(C)CC[C@@H]1c1ccc(Cl)cc1 | 60 | 20 | 231 | 3.9 | 0.087 | –
10 | CN1CC[C@H](c2ccc(Cl)cc2)[C@@H](CCCF)C1 | 43 | 356 | 5190 | 120 | 0.069 | –
11 | CN1CC[C@H](c2ccc(Cl)cc2)[C@@H](CC(=O)O)C1 | 3010 | 3810 | > 10000 | – | – | –
12 | CN1CC[C@H](c2ccc(Cl)cc2)[C@@H](CC(=O)NC23CC4CC(CC(C4)C2)C3)C1 | 706 | 1080 | 376 | 0.53 | 2.9 | –
13 | CN1CC[C@H](c2ccc(Cl)cc2)[C@@H](CCC(=O)NC23CC4CC(CC(C4)C2)C3)C1 | 446 | 152 | 585 | 1.3 | 0.26 | –
14 | CN1CC[C@H](c2ccc(Cl)cc2)[C@@H](C(=O)OCCCCCc2ccccc2)C1 | 53 | 382 | 1790 | 34 | 0.21 | –
15 | CN1CC[C@H](c2ccc(Cl)cc2)[C@@H](COC(=O)c2ccccc2)C1 | 273 | 389 | 296 | 1.1 | 1.3 | –
16 | CN1CC[C@H](c2ccc(Cl)cc2)C(C(=O)N2CCCC2)C1 (some centres not stated) | – | 2000 | – | – | – | –
17 | CN1CC[C@H](c2ccc(Cl)cc2)[C@@H](CCCO)C1 | 16 | 564 | 2810 | 175 | 0.2 | –
18 | CN1CC[C@H](c2ccc(Cl)cc2)[C@@H](CC(=O)N(C)Cc2ccccc2)C1 | 165 | 32 | 66 | 0.4 | 0.49 | –
19 | CNC(=O)C[C@H]1CN(C)CC[C@@H]1c1ccc(Cl)cc1 | – | 251 | 2270 | 2.5 | 0.11 | –
20 | CN1CC[C@H](c2ccc(Cl)cc2)C(C(=O)Oc2ccccc2)C1 (some centres not stated) | 906 | 2180 | 2120 | 2.3 | 1 | –
21 | CN1CC[C@H](c2ccc(Cl)cc2)[C@@H](CC(=O)N(C)C)C1 | 16 | 46 | 1990 | 125 | 0.023 | –
22 | CN1CC[C@H](c2ccc(Cl)cc2)[C@@H](CC(=O)NCc2ccccc2)C1 | 270 | 107 | 191 | 0.71 | 0.56 | –
23 | COC(=O)/C=C/[C@H]1CN(C)CC[C@@H]1c1ccc(Cl)cc1 | 53 | 272 | 501 | 9.5 | 0.54 | –
24 | CN1CC[C@H](c2ccc(Cl)cc2)[C@@H](COC(=O)NC23CC4CC(CC(C4)C2)C3)C1 | 56 | 56 | 37 | 0.66 | 1.5 | –
25 | CCOC(=O)C[C@H]1CN(C)CC[C@@H]1c1ccc(Cl)cc1 | 79 | 101 | 191 | 2.4 | 0.53 | –
26 | CCC[C@H]1CN(C)CC[C@@H]1c1ccc(Cl)cc1 | 20 | 6.5 | 228 | 11 | 0.029 | –
27 | CC(=O)OC[C@H]1CN(C)CC[C@@H]1c1ccc(Cl)cc1 | 599 | 235 | 901 | 1.5 | 0.26 | –
28 | CN1CC[C@H](c2ccc(Cl)cc2)[C@@H](C(=O)OC(C)(C)C)C1 | 318 | 350 | 5750 | 18 | 0.061 | –
